ChEMBL document CHEMBL4270554, “Discovery of the cancer cell selective dual acting anti-cancer agent (Z)-2-(1H-indol-3-yl)-3-(isoquinolin-5-yl)acrylonitrile (A131)” (Eur J Med Chem, 2018)
Calls of active or inactive are those of the source. The rule behind the calls is not given here.

How the values were obtained:
[1] = test system: HeLa; test: Induction of autophagy in human HeLa cells assessed as increase in LC3-2 to LC3-1 ratio at 1.25 uM after 6 hrs by immunoblot analysis relative to control; type: functional
Summary of the method: (§1)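 HeLa cells exposed 6 h to test agent (0.625–10 μM series) or chloroquine (1.25–100 μM series) vs DMSO; lysed in 1% Triton buffer (25 mM Tris pH 8.0, 150 mM NaCl, DTT, protease/phosphatase inhibitors), 14% SDS-PAGE, immunoblot with anti-LC3, anti-pH3(Ser10), β-actin loading. LC3-II/LC3-I band intensity ratio expressed relative to DMSO control.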

[2] = test system: HeLa; test: Induction of autophagy in human HeLa cells assessed as increase in LC3-2 to LC3-1 ratio at 10 uM after 6 hrs by immunoblot analysis relative to control; type: functional; summary of the method: as §1
[3] = test system: HeLa; test: Induction of autophagy in human HeLa cells assessed as increase in LC3-2 to LC3-1 ratio at 50 uM after 6 hrs by immunoblot analysis relative to control; type: functional; summary of the method: as §1
[4] = test system: HeLa; test: Induction of mitotic arrest in human HeLa cells assessed as formation of misaligned chromosomes at 15 to 25 uM after 6 hrs by DAPI staining-based immunofluorescence analysis; type: functional, cell-based
[5] = test system: HeLa; test: Induction of mitotic arrest in human HeLa cells assessed as formation of disorganized spindles at 15 to 25 uM after 6 hrs by DAPI staining-based immunofluorescence analysis; type: functional, cell-based
[6] = test system: HeLa; test: Induction of autophagy in human HeLa cells assessed as increase in LC3-2 to LC3-1 ratio at 100 uM after 6 hrs by immunoblot analysis relative to control; type: functional; summary of the method: as §1
[7] = test system: HeLa; test: Inhibition of mitotic progression in human HeLa cells assessed as upregulation of phosphorylated histone H3 (Ser10) level up to 100 uM after 6 hrs by immunoblot analysis; type: functional, cell-based
Summary of the method: (§2)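 HeLa cells treated 6 h with 0.625–10 μM test agent or chloroquine (1.25–100 μM), or DMSO. Lysis in 1% Triton buffer (pH 8.0) with protease and phosphatase inhibitors, 14% SDS-PAGE, immunoblot for LC3, pH3 (Ser10) and β-actin. Band intensity ratios (LC3-II/LC3-I; pH3) expressed relative to DMSO control.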

[8] = test system: HeLa; test: Induction of autophagy in human HeLa cells assessed as increase in LC3-2 to LC3-1 ratio at 2.5 uM after 6 hrs by immunoblot analysis relative to control; type: functional; summary of the method: as §1
[9] = Solubility of the compound in 10% DMSO/50% PEG400/40% water at pH 3.5 by HPLC analysis; type: physicochemical
Summary of the method: (§3)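 1 mg of HCl salt mixed with vehicle (0.5 mL total), target 1 mg/mL. Components added in order: organic solvent (DMSO, ethanol or NMP), then PEG400, then water, vortexing after each addition. Sonicated 15 min, left 3 h at room temperature, then centrifuged 5 min.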

[10] = Solubility of the compound in 10% NMP/50% PEG400/40% water at pH 5 by HPLC analysis; type: physicochemical; summary of the method: as §3
[11] = AUC (0 to t) in Wistar rat at 10 mg/kg, po by LC-MS/MS analysis; type: ADME, organism-based; settings: in vivo
Summary of the method: (§4)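 Male Wistar rats (n = 3), single oral dose of 10 mg/kg HCl salt given as 1 mg/ml solution in 10% DMSO, 50% PEG400, 40% water pH 5. Blood drawn from catheter over 0–24 h into heparin tubes. Plasma spun off, stored at -80 °C, quantified by LC-MS/MS. Parameters by non-compartmental analysis, mean (SD).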

[12] = Solubility of the compound in 10% DMSO/90% water at pH 3.5 by HPLC analysis; type: physicochemical; summary of the method: as §3
[13] = Solubility of the compound in 10% DMSO/90% water at pH 5 by HPLC analysis; type: physicochemical; summary of the method: as §3
[14] = AUC (0 to infinity) in Wistar rat at 10 mg/kg, po by LC-MS/MS analysis; type: ADME, organism-based; parameters: dose 10 mg/kg, time infinity, route oral; settings: in vivo; summary of the method: as §4
[15] = AUC (0 to t) in Wistar rat at 2 mg/kg, iv by LC-MS/MS analysis; type: ADME, organism-based; settings: in vivo
Summary of the method: (§5)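 Male Wistar rats (n = 3), intravenous dose of 2 mg/kg HCl salt as 1 mg/ml solution in 10% DMSO, 50% PEG400, 40% water pH 5. Catheter blood sampling over 0–4 h into heparin. Plasma separated, stored at -80 °C, measured by LC-MS/MS. Non-compartmental estimation, mean (SD).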

[16] = MRT in Wistar rat at 2 mg/kg, iv by LC-MS/MS analysis; type: ADME, organism-based; settings: in vivo
Summary of the method: (§6)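 Male Wistar rats, n = 3 per route, dosed with HCl salt as 1 mg/mL solution in 10% DMSO/50% PEG400/40% water pH 5. Doses 2 mg/kg iv or 10 mg/kg po. Heparinised blood sampled via catheter (0–4 h iv, 0–24 h po), plasma analysed by LC-MS/MS. Parameters derived by non-compartmental analysis.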

[17] = Solubility of the compound in 10% EtOH/50% PEG400/40% water at pH 5 by HPLC analysis; type: physicochemical; summary of the method: as §3
[18] = Oral bioavailability in Wistar rat at 10 mg/kg by LC-MS/MS analysis; type: ADME, organism-based; settings: in vivo; summary of the method: as §6
[19] = Solubility of the compound in 60% PEG400/40% water at pH 7 by HPLC analysis; type: physicochemical; summary of the method: as §3
[20] = Solubility of the compound in 10% DMSO/90% water at pH 7 by HPLC analysis; type: physicochemical; summary of the method: as §3
[21] = Cmax in Wistar rat at 10 mg/kg, po by LC-MS/MS analysis; type: ADME, organism-based; parameters: dose 10 mg/kg, route oral; settings: in vivo
Summary of the method: (§7)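 Male Wistar rats dosed orally at 10 mg/kg with HCl salt as solution in 10% DMSO, 50% PEG400, 40% water pH 5. Catheter blood over 0-24 h into heparin, plasma by LC-MS/MS. Non-compartmental PK; n = 3, mean (SD).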

[22] = AUC (0 to infinity) in Wistar rat at 2 mg/kg, iv by LC-MS/MS analysis; type: ADME, organism-based; parameters: dose 2 mg/kg, time infinity, route intravenous; settings: in vivo; summary of the method: as §5
[23] = Solubility of the compound in 60% PEG400/40% water at pH 3.5 by HPLC analysis; type: physicochemical; summary of the method: as §3
[24] = Solubility of the compound in 10% NMP/50% PEG400/40% water at pH 3.5 by HPLC analysis; type: physicochemical; summary of the method: as §3
[25] = Tmax in Wistar rat at 10 mg/kg, po by LC-MS/MS analysis; type: ADME, organism-based; settings: in vivo; summary of the method: as §6
[26] = Solubility of the compound in 60% PEG400/40% water at pH 5 by HPLC analysis; type: physicochemical; summary of the method: as §3
[27] = Solubility of the compound in 10% EtOH/50% PEG400/40% water at pH 3.5 by HPLC analysis; type: physicochemical; summary of the method: as §3
[28] = Half life in Wistar rat at 10 mg/kg, po by LC-MS/MS analysis; type: ADME, organism-based; settings: in vivo; summary of the method: as §7
[29] = MRT in Wistar rat at 10 mg/kg, po by LC-MS/MS analysis; type: ADME, organism-based; settings: in vivo; summary of the method: as §6
[30] = Terminal half life in Wistar rat at 2 mg/kg, iv by LC-MS/MS analysis; type: ADME, organism-based; settings: in vivo, read-out: beta t1/2 (converted); summary of the method: as §6
[31] = Solubility of the compound in 10% DMSO/50% PEG400/40% water at pH 5 by HPLC analysis; type: physicochemical; summary of the method: as §3
[32] = test system: HeLa; test: Induction of mitotic arrest in human HeLa cells expressing GFP-tagged tubulin assessed as appearance of large vacuole like structures that filled out cytoplasmic area at 2.5 uM after 20 hrs by microscopic method; type: functional, cell-based
Summary of the method: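 HeLa cells stably expressing GFP-tubulin exposed to compound or DMSO for 20 h. Cytoplasmic vacuole-like structures and mitotic arrest examined by high-resolution microscopy.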

[33] = test system: HeLa; test: Induction of mitotic arrest in human HeLa cells assessed as formation of disorganized spindles at 2.5 uM after 6 hrs by DAPI staining-based immunofluorescence analysis; type: functional, cell-based
[34] = test system: HeLa; test: Induction of autophagy in human HeLa cells assessed as increase in LC3-2 levels after 6 hrs by immunoblot analysis; type: functional, cell-based; summary of the method: as §2
[35] = test system: HeLa; test: Inhibition of mitotic progression in human HeLa cells assessed as upregulation of phosphorylated histone H3 (Ser10) level after 6 hrs by immunoblot analysis; type: functional, cell-based; summary of the method: as §2
[36] = test system: HeLa; test: Induction of autophagy in human HeLa cells assessed as increase in LC3 puncta at 2.5 uM after 6 hrs by DAPI staining-based immunofluorescence microscopy; type: functional, cell-based
Summary of the method: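 HeLa cells exposed to compound or DMSO for 6 h, then immunostained for LC3 with DAPI nuclear counterstain. Puncta formation scored by fluorescence imaging as a read-out of LC3-II.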

[37] = test system: HeLa; test: Induction of mitotic arrest in human HeLa cells assessed as formation of misaligned chromosomes at 2.5 uM after 6 hrs by DAPI staining-based immunofluorescence analysis; type: functional, cell-based
[38] = test system: hTERT-BJ; test: Cell cycle arrest in human hTERT-BJ cells transformed with hTert, small t, shRNAs against p53 and pRb and H-RasV12-ER assessed as accumulation at sub-G1 phase at 5 uM after 48 hrs; type: functional, cell-based
Summary of the method: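 Isogenic normal and fully transformed BJ fibroblasts (hTert, small t, shRNAs to p53 and pRb, H-RasV12-ER) exposed to 5 μM for 48 h. Percentage of cells in sub-G1 phase determined as a cell death measure.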

[39] = test system: HeLa; test: Inhibition of colony formation in human HeLa cells after 7 days by plate colony counting method; type: functional, cell-based
[40] = test system: BJ; test: Induction of apoptosis in human BJ cells transformed with hTert, small t, shRNAs against p53 and pRb and H-RasV12-ER assessed as activation of caspase-3/7 up to 5 uM after 48 hrs by caspase-Glo 3/7 luminescent assay; type: functional, cell-based
Summary of the method: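 Normal and transformed BJ cells treated 48 h across a concentration series. Caspase-3/7 activity by Caspase-Glo 3/7 luminescence, normalized to viable cell number from MTT. Mean ± S.D., n=3; two-tailed unpaired t tests.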

## CCN(CC)CCCC(C)Nc1ccnc2cc(Cl)ccc12 (configuration not stated) [CHLOROQUINE]
[1]
  fold change (FC): 1.7
[2]
  fold change (FC): 3.1
[3]
  fold change (FC): 4.2
[4]
  Activity: inactive
[5]
  Activity: inactive
[6]
  fold change (FC): 4.2
[7]
  inhibition: inactive
[8]
  fold change (FC): 1.9

## Cl.N#C/C(=C\c1cccc2cnccc12)c1c[nH]c2ccccc12
[9]
  solubility: 966 µg/mL
[10]
  solubility: 1170 µg/mL
[11]
  AUC(0-t): 1690 ng·h/mL
[12]
  solubility: 7 µg/mL
[13]
  solubility: 6 µg/mL
[14]
  AUC(0-inf): 1770 ng·h/mL
[15]
  AUC(0-t): 820 ng·h/mL
[16]
  MRT: 17.4 min
[17]
  solubility: 741 µg/mL
[18]
  bioavailability: 43%
[19]
  solubility: 869 µg/mL
[20]
  solubility: 3 µg/mL
[21]
  Cmax: 1130 ng/mL
[22]
  AUC(0-inf): 822 ng·h/mL
[23]
  solubility: 1060 µg/mL
[24]
  solubility: 1220 µg/mL
[25]
  Tmax: 43.2 min
[26]
  solubility: 940 µg/mL
[27]
  solubility: 1300 µg/mL
[28]
  half-life: 96 min
[29]
  MRT: 113 min
[30]
  half-life: 21.6 min
[31]
  solubility: 1200 µg/mL

## N#C/C(=C\c1cccc2cnccc12)c1c[nH]c2ccccc12
[32]
  Activity: Active
[33]
  Activity: Active
[34]
  Activity: Dose-dependent effect
[35]
  inhibition: Dose-dependent effect
[4]
  Activity: Active
[36]
  Activity: Active
[37]
  Activity: Active
[5]
  Activity: Active
[38]
  Activity: Active
[39]
  Activity: Dose-dependent effect
[40]
  Activity: Active
